Experimental data reported in ChEMBL document CHEMBL4130543, “Bacilotetrins A and B, Anti-Staphylococcal Cyclic-Lipotetrapeptides from a Marine-Derived Bacillus subtilis” (J Nat Prod, 2017).
≈ marks a conversion by molar mass, not a printed value. Calls of active or inactive are those of the source. The rule behind the calls is not given here.

Legend:
Staphylococcus aureus [1] = experiment: Antibacterial activity against […] after 24 hrs by MTT dye based broth microdilution method; type: functional; conditions: ATCC 25923, 24 h
Staphylococcus aureus [2] = experiment: Antibacterial activity against methicillin-resistant Staphylococcus aureus isolate XU2120 after 24 hrs by MTT dye based broth microdilution method; type: functional; conditions: isolate XU2120, 24 h
Staphylococcus aureus [3] = experiment: Antibacterial activity against methicillin-resistant Staphylococcus aureus SA1199B after 24 hrs by MTT dye based broth microdilution method; type: functional
Staphylococcus aureus [4] = experiment: Antibacterial activity against methicillin-resistant Staphylococcus aureus RN4220 after 24 hrs by MTT dye based broth microdilution method; type: functional
Staphylococcus aureus [5] = experiment: Antibacterial activity against methicillin-resistant Staphylococcus aureus isolate EMRSA-15 after 24 hrs by MTT dye based broth microdilution method; type: functional
Prostatic carcinoma cell = experiment: Cytotoxicity against human prostate cancer cells at 3 to 30 ug/ml after 48 hrs by SRB assay; type: cell-based
In short: (§1)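 Cells plated in 96-well format with test samples at 30, 10 and 3 μg/mL for 48 h. Adherent cells fixed in 50% (wt/vol) trichloroacetic acid, stained 60 min with 0.4% sulforhodamine B in 1% acetic acid, bound dye dissolved in 10 mM Tris base, absorbance read at 510 nm.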

[6] = Cytotoxicity against human hepatic cancer cells at 3 to 30 ug/ml after 48 hrs by SRB assay; type: cell-based; in short: as §1

Compound: CCC(C)CCCCCCC[C@@H]1CC(=O)N[C@@H](CC(C)C)C(=O)N[C@@H](CC(C)C)C(=O)N[C@@H](CC(C)C)C(=O)N[C@@H](CCC(=O)O)C(=O)O1 (some centres undefined)
- MIC (Staphylococcus aureus [1]): 8 µg/mL (≈ 11.5 µM)
- MIC (Staphylococcus aureus [2]): 16 µg/mL (≈ 23 µM)
- MIC (Staphylococcus aureus [3]): 8 µg/mL (≈ 11.5 µM)
- MIC (Staphylococcus aureus [4]; RN4220, 24 h): 32 µg/mL (≈ 46 µM)
- MIC (Staphylococcus aureus [5]): inactive
- Activity (Prostatic carcinoma cell): Non-Toxic
- Activity [6]: Non-Toxic

Compound: CCn1cc(C(=O)O)c(=O)c2cc(F)c(N3CCNCC3)cc21 [NORFLOXACIN]
- MIC (Staphylococcus aureus [1]): 16 µg/mL (≈ 50.1 µM)
- MIC (Staphylococcus aureus [2]): 16 µg/mL (≈ 50.1 µM)
- MIC (Staphylococcus aureus [3]): 64 µg/mL (≈ 200 µM)
- MIC (Staphylococcus aureus [4]; RN4220, 24 h): 2 µg/mL (≈ 6.26 µM)
- MIC (Staphylococcus aureus [5]; isolate EMRSA-15, 24 h): 4 µg/mL (≈ 12.5 µM)

Compound: CCC(C)CC(C)CCCCC[C@@H]1CC(=O)N[C@@H](CC(C)C)C(=O)N[C@@H](CC(C)C)C(=O)N[C@@H](CC(C)C)C(=O)N[C@@H](CCC(=O)O)C(=O)O1 (some centres undefined)
- MIC (Staphylococcus aureus [1]): 16 µg/mL (≈ 22.6 µM)
- MIC (Staphylococcus aureus [2]): 16 µg/mL (≈ 22.6 µM)
- MIC (Staphylococcus aureus [3]): 32 µg/mL (≈ 45.1 µM)
- MIC (Staphylococcus aureus [4]): inactive
- MIC (Staphylococcus aureus [5]): inactive
- Activity (Prostatic carcinoma cell): Non-Toxic
- Activity [6]: Non-Toxic
